Measurements reported in ChEMBL document CHEMBL5352477, “Isoform selectivities of novel 4-hydroxycoumarin imines as inhibitors of myosin II” (Eur J Med Chem, 2023).
Values after ≈ are worked out from the molar mass of the structure shown. Active and inactive are the calls of the source. No cut-off for these calls is given here.

Experiments:
[1] = (§1) Inhibition of full length chicken phosphorylated myosin 2 smooth muscle isoform derived from gizzard ATPase activity assessed as reduction in steady-state rabbit F-actin-activated Mg2+ ATPase activity incubated for 6 to 24 mins in presence of ATPase buffer at 7.0 containing Mgcl2 and ATP by fluorescence-based assay; format: tissue-based, Gallus gallus
[2] = system: COS-7; assay: Inhibition of Non-muscle myosin IIB in African green monkey COS-7 cells assessed as inhibition of cytokinesis by measuring increase in nuclei to cell ratio (N/C) at 40 uM incubated for 24 hrs by fluorescein-diacetate, Hoechst 33342 and propidium iodide staining based fluorescence microscopy relative to control; settings: Chlorocebus aethiops
Summary of the method: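 COS-7 cells (4,000/well) preincubated 24 h at 37 °C in 5% CO2, then exposed 24 h to 40 μM compound, final 1% DMSO. Media and 1% DMSO served as negative controls; para-aminoblebbistatin 20 μM and blebbistatin 10 μM as positive controls. Stained 10 min with FDA 6 μM, Hoechst 33342 10 μM and PI 4 μM, then imaged; N/C counted excluding PI-positive nuclei. Triplicate wells, ≥2 experiments, ≥600 cells per well.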

[3] = Inhibition of full length bovine Myosin-2 cardiac muscle isoform from left ventricle ATPase activity assessed as reduction in steady-state rabbit F-actin-activated Mg2+ ATPase activity incubated for 6 to 24 mins in presence of ATPase buffer at 7.0 containing Mgcl2 and ATP by fluorescence-based assay; set-up: species or system Bos taurus, Heart left ventricle
[4] = as §1, with “rabbit” for “chicken phosphorylated”, “skeletal” for “smooth”, “Psoas muscle” for “gizzard”; format: tissue-based, Oryctolagus cuniculus
[5] = system: COS-7; assay: Cytotoxicity against Green monkey COS-7 cells assessed as reduction in cell viability incubated for 24 hrs by MTT assay; format: toxicity, cell-based; settings: chlorocebus aethiops, cos-7, 24 h
Summary of the method: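 COS-7 cells seeded at 2.5 × 10^4 per well, grown 24 h at 37 °C in 5% CO2, then treated 24 h with 20, 40, 100 or 200 μM compound in media with 1% DMSO (4 wells each). MTT 1.2 mM in PBS for 2 h in the dark, lysis in 0.1% NP-40/isopropanol with HCl, A564 read; CC50 and CC90 taken as concentrations giving 50% and 90% loss of viability.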

[6] = Kinetic solubility of the compound in 2.5% DMSO/PBS at pH 7.4 incubated for 1 hrs by nephelometry; format: physicochemical; settings: for Kinetic_solubility: buffer, pH 7.4, 1 h; for solubility kinetic at 1 h: 2.5% DMSO/PBS, pH 7.4, read-out: Kinetic_solubility
Summary of the method: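 DMSO stock (20 mM) added to PBS pH 7.4, then serially diluted in quadruplicate at a constant 2.5% DMSO. Plates shaken 2 min, incubated 1 h at 37 °C, shaken 3 min, and turbidity read by nephelometry; average blank subtracted.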

[7] = Hydrolytic stability of the compound ATPase assay buffer at pH 7 containing Mgcl2 and ATP assessed as half life by UV-visible spectrophotometry; format: physicochemical
Summary of the method: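 Compound diluted from 20 mM DMSO stock to 8 μM final (2% DMSO) in ATPase buffer: 10 mM MOPS pH 7.0, 50 mM NaCl, 0.1 mM EGTA, 5 mM MgCl2, 2 mM ATP, 1 mM DTT. Kept sealed at 30 °C; UV-vis spectrum (0.5 nm steps, 1 cm quartz) recorded at start and every 24 h against fresh reference solutions.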

[8] = Selectivity index, ratio of IC50 for inhibition of full length bovine cardiac muscle myosin II ATPase activity to IC50 for inhibition of full length rabbit skeletal muscle myosin II ATPase activity

SMILES	IC50 [1] [µM]	inhibition [2]	further results
C/C(=N\Nc1ccccc1)c1c(O)c2ccccc2oc1=O	≥ 100	inactive	
CCCCN(CCC/N=C(\C)c1c(O)c2ccccc2oc1=O)Cc1cccc(OC)c1	≥ 100	inactive	IC50 [3]: ≥ 100 µM; IC50 [4]: ≥ 100 µM
C/C(=N\Cc1ccccc1)c1c(O)c2cc([N+](=O)[O-])ccc2oc1=O	≥ 100	inactive	
COc1ccc(COCCC/N=C(\C)c2c(O)c3ccccc3oc2=O)cc1	≥ 100	inactive	IC50 [3]: ≥ 100 µM; IC50 [4]: 50 µM; CC10 [5]: 46 µM; CC50 [5]: > 200 µM; Kinetic_solubility [6]: 103 µM
C/C(=N\Cc1ccccc1)c1c(O)c2ccccc2oc1=O	≥ 100	inactive	t1/2 [7]: > 140 h
Cc1ccc2c(c1)C(=O)[C@]1(O)CCN(c3ccc(N)cc3)C1=N2	≥ 100		
CCC/C(=N\Cc1ccccc1)c1c(O)c2ccccc2oc1=O	≥ 100	inactive	
CC/N=C(\C)C1C(=O)Oc2ccccc2C1=O (configuration not stated)	≥ 100	inactive	
CCC/N=C(\C)c1c(O)c2ccccc2oc1=O	≥ 100	inactive	
CC(=N)C1C(=O)Oc2ccccc2C1=O (configuration not stated)	≥ 100	inactive	
COCCC/N=C(\C)c1c(O)c2ccccc2oc1=O	≥ 100	inactive	IC50 [3]: 38 µM; IC50 [4]: 11 µM; Ratio IC50 [8]: 3.5; CC10 [5]: 339 µM; CC50 [5]: > 1000 µM
C/C(=N\Cc1ccncc1)c1c(O)c2ccccc2oc1=O	≥ 100	inactive	solubility kinetic at 1 h [6]: > 400 µM
CCCCCC/N=C(\C)c1c(O)c2ccccc2oc1=O	≥ 100	inactive	
C/C(=N\Cc1cccc(C)c1)c1c(O)c2ccccc2oc1=O	≥ 100	inactive	
CCC(C)/N=C(\C)c1c(O)c2ccccc2oc1=O (configuration not stated)	≥ 100	inactive	
CCCC/N=C(\C)C1C(=O)Oc2ccccc2C1=O (configuration not stated)	≥ 100	inactive	solubility kinetic at 1 h [6]: 607 µM (≈ 157 µg/mL)
COCCOCCOCCC/N=C(\C)c1c(O)c2ccccc2oc1=O	≥ 100	inactive	IC50 [3]: ≥ 100 µM; IC50 [4]: ≥ 100 µM
O=c1oc2ccccc2c(O)c1/C=N/Cc1ccccc1	≥ 100	inactive	IC50 [3]: ≥ 100 µM; IC50 [4]: ≥ 100 µM; t1/2 [7]: 60 h
C/C(=N\Cc1ccc(C)cc1)c1c(O)c2ccccc2oc1=O	≥ 100	inactive	
C/C(=N\Cc1ccccc1)c1c(O)c2ccccc2[nH]c1=O	≥ 100	inactive	
C/C(=N\CCO)c1c(O)c2ccccc2oc1=O	≥ 100	inactive	
C/C(=N\CCO)c1c(O)c2ccccc2[nH]c1=O	≥ 100	inactive	
COc1cccc(C/N=C(\C)c2c(O)c3ccccc3oc2=O)c1	≥ 100	inactive	IC50 [3]: 4.4 µM; IC50 [4]: 9.1 µM; Ratio IC50 [8]: 0.5; CC10 [5]: 39 µM; CC50 [5]: > 200 µM
COc1ccc(C/N=C(\C)c2c(O)c3ccccc3oc2=O)cc1	≥ 100	inactive	IC50 [3]: 5.4 µM; IC50 [4]: 1.6 µM; Ratio IC50 [8]: 3.4; CC10 [5]: 36 µM; CC50 [5]: > 200 µM
CCOCC/N=C(\C)c1c(O)c2ccccc2oc1=O	≥ 100	inactive	IC50 [3]: 24 µM; IC50 [4]: 19 µM; Ratio IC50 [8]: 1.3; CC10 [5]: 184 µM; CC50 [5]: > 1000 µM

SMILES	IC50 [1] [µM]	inhibition [2]	further results
COCC/N=C(\C)c1c(O)c2ccccc2oc1=O	≥ 100	inactive	IC50 [3]: 52 µM; IC50 [4]: 90 µM; Ratio IC50 [8]: 0.6; CC10 [5]: 286 µM; CC50 [5]: > 200 µM
C/C(=N\Cc1cccnc1)c1c(O)c2ccccc2oc1=O	≥ 100	inactive	
Cc1ccc2c(c1)C(=O)[C@]1(O)CCN(c3ccccc3)C1=N2	≥ 100	inactive	
CCCCC/N=C(\C)c1c(O)c2ccccc2[nH]c1=O	≥ 100	inactive	
C/C(=N\Cc1ccccc1C)c1c(O)c2ccccc2oc1=O	≥ 100	inactive	
CCOCCC/N=C(\C)c1c(O)c2ccccc2oc1=O	≥ 100	inactive	IC50 [3]: 8.1 µM; IC50 [4]: 2.5 µM; Ratio IC50 [8]: 3.2; CC10 [5]: 53 µM; CC50 [5]: 980 µM; Kinetic_solubility [6]: > 1250 µM
C/C(=N\OCc1ccccc1)c1c(O)c2ccccc2oc1=O	≥ 100	inactive	
CCOCCC/N=C/c1c(O)c2ccccc2oc1=O	≥ 100	inactive	IC50 [3]: ≥ 100 µM; IC50 [4]: 3.3 µM; Ratio IC50 [8]: > 30; CC10 [5]: 135 µM; CC50 [5]: > 1000 µM
C/C(=N\CC1CCCCC1)c1c(O)c2ccccc2[nH]c1=O	≥ 100	inactive	
CCC/N=C(\C)c1c(O)c2ccccc2[nH]c1=O	≥ 100	inactive	
C/C(=N\C(C)C)c1c(O)c2ccccc2oc1=O	≥ 100	inactive	
C/C(=N\CCCOCc1ccc2c(c1)OCO2)c1c(O)c2ccccc2oc1=O	≥ 100	inactive	IC50 [3]: ≥ 100 µM; IC50 [4]: 29 µM; CC10 [5]: 110 µM; CC50 [5]: > 200 µM; Kinetic_solubility [6]: 122 µM
C/C(=N\CC(C)C)c1c(O)c2ccccc2[nH]c1=O	≥ 100	inactive	
C/C(=N\Cc1ccccn1)c1c(O)c2ccccc2oc1=O	≥ 100	inactive	
CCCCC/N=C(\C)c1c(O)c2cc([N+](=O)[O-])ccc2oc1=O	≥ 100	inactive	
C/C(=N\CC(C)C)c1c(O)c2ccccc2oc1=O	≥ 100	inactive	
CCC(C)/N=C(\C)c1c(O)c2ccccc2[nH]c1=O (configuration not stated)	≥ 100	inactive	
CCCC/N=C(\C)c1c(O)c2ccccc2[nH]c1=O	≥ 100	inactive	
C/C(=N\Cc1ccccc1)c1c(O)c2ccccc2n(C)c1=O	≥ 100	inactive	
CCCCC/N=C(\C)c1c(O)c2ccccc2oc1=O	≥ 100	inactive	
C/C(=N\C(C)C)c1c(O)c2ccccc2[nH]c1=O	≥ 100	inactive	
C/C(=N\CCCO)c1c(O)c2ccccc2oc1=O	≥ 100	inactive	
C/N=C(\C)C1C(=O)Oc2ccccc2C1=O (configuration not stated)	≥ 100	inactive	
COc1cc(/C=C/C(=O)c2c(O)c3ccccc3oc2=O)ccc1O	≥ 100	inactive	IC50 [3]: ≥ 100 µM; IC50 [4]: ≥ 100 µM
CC/C(=N\Cc1ccccc1)c1c(O)c2ccccc2oc1=O	≥ 100	inactive	
